# MPTP inh: mitochondrial permeability transition pore inhibitors, primary screen, biochemical, isolated mouse mitochondria, absorbance | Ca2+ swelling absorbance, 30 min | inhibition, % at 10 µM | 360,000 tested, 1.4% active | AID 602449, 2012;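 active = inhibition of 50% or more, scaled per plate between neutral and stimulator controls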;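 also: 0% = DMSO wells given calcium and 100% = 1 mM EGTA wells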
# NR2E3 ag-1: NR2E3 agonists in two-hybrid cells, primary screen, cell-based, luminescence, CHO-S, Gal4-NCOR/VP16-NR2E3; AID 602229, 2012; 360,000 tested, 0.35% active; Photoreceptor-specific nuclear receptor (Homo sapiens), Q9Y5X4; inhibition of corepressor binding, % at 3.98 µM; luciferase;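 active = inhibition above the mean of all tested compounds plus 3 SD, cut at about 70% in these data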;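 also: 0% = DMSO with NR2E3 transfected cells and 100% = cells lacking NR2E3 construct; higher means lower luciferase signal from less NR2E3 corepressor binding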
# Target sequence (Q9Y5X4 whole entry, looked up, the tested form may be a part): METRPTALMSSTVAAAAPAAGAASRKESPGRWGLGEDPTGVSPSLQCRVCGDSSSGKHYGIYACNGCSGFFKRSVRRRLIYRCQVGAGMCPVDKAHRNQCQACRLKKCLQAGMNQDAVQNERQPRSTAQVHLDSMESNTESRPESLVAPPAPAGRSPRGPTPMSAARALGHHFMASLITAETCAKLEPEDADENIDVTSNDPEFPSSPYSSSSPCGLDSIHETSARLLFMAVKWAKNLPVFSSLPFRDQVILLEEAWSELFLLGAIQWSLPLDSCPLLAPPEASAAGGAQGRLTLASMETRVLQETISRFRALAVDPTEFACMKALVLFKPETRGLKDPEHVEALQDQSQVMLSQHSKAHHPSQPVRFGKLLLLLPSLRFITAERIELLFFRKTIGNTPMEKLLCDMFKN
# Jurkat NFkB inh: inhibitors of induced NF-kB luciferase reporter, primary screen, TCR NF-kB activation inhibitor project, cell-based, luminescence, uHTS. Jurkat, PMA/ionomycin-induced NF-kB luciferase reporter. inhibition, % at 4 µM. 330,000 tested, 0.53% active; in the data active = inhibition above about 50%
# 697 NFkB inh: inhibitors of PMA/ionomycin-induced NF-kB reporter, 697 cells, primary screen, B-cell NF-kB inhibitor project, cell-based, luminescence, uHTS | inhibition, % at 4 µM | 697 B-cell NF-kB luciferase reporter, 16 h | 330,000 tested, 0.33% active; in the data active = inhibition above about 35%
# NR2E3 ag-2: inhibitors of NR2E3-RetCOR corepressor binding, primary screen, NR2E3 agonist project, biochemical, TR-FRET, GST-NR2E3, biotin-RetCOR. Photoreceptor-specific nuclear receptor (Homo sapiens), Q9Y5X4. 1536-well. inhibition of corepressor binding, % at 4.78 µM. 320,000 tested, 0.12% active;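 active = percent inhibition above the cutoff of mean plus 3 SD of all tested compounds, set per screening campaign, cut at about 20% in these data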;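 also: 0% = DMSO wells and 100% = biotin wells as full block of FRET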
#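 Material: NR2E3–RetCOR corepressor complex | Quantity: 1.35 nM GST-tagged NR2E3 final | Schedule: 5 h at 4 °C | Replication: Singlicate compound wells | Reagent: RetCOR corepressor, biotinylated, 7 nM | Controls: Biotin wells as high control, 0.6% DMSO wells as low control | Signal: TR-FRET, Eu(K)-anti-GST donor, streptavidin-D2 acceptor, ex 340, em 617/671 nm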
# aDG glyco act: activators of alpha-DG glycosylation, primary screen, uHTS, Pro5-aDG cells, AlphaScreen; alpha-DG glycosylation AlphaScreen (IIH6); 0% Pro5, 100% B10-LARGE cell signal; activation, % at 10 µM; 360,000 tested, 0.22% active; AID 624168, 2012;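 active = activation of at least 8% versus controls, or a plate z-score of at least 8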;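 also: Pro5 are CHO cells carrying HIG-tagged alpha-DG that lacks glycosylation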
# NR2E3 ag confirm: NR2E3 agonist confirmation in cells, cell-based, luminescence, CHO-S two-hybrid; shares compounds with NR2E3 ag-1; 2,300 tested, 51% active; inhibition, % at 3.98 µM; CHO-S mammalian two-hybrid NR2E3-NCOR, luciferase luminescence; AID 624378, 2012;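 active = average inhibition above a cutoff equal to the mean inhibition of all tested compounds plus one SD, cut at about 70% in these data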;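 also: 0% = DMSO in NR2E3 cells and 100% = DMSO in cells lacking NR2E3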
# GAL4-VP16 luc: GAL4-VP16 reporter modulators, confirmation, counter-screen for NR2E3 agonist project, cell-based, luminescence, CHO-S, high throughput. 2,300 tested, 29% active. shares compounds with NR2E3 ag-1. AID 624379, 2012. CHO-S GAL4-VP16 luciferase reporter. inhibition, % at 3.98 µM;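 active = mean inhibition above a cutoff equal to the average over all tested compounds plus one standard deviation, cut at about 70% in these data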;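 also: luciferase from a UAS reporter driven by GAL4-VP16 transactivation; 0% = DMSO with VP16-transfected cells and 100% = DMSO with cells lacking VP16; higher means less reporter light so more repression of VP16 activity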
# The depositor's hits bear a star; / = not tested or not shown. The list is not random: actives were taken first. Their share in the collection is about 2.4%.
SMILES,MPTP inh,NR2E3 ag-1,Jurkat NFkB inh,697 NFkB inh,NR2E3 ag-2,aDG glyco act,NR2E3 ag confirm,GAL4-VP16 luc
CN(Cc1cccc(F)c1)C(=O)c1cccc(S(=O)(=O)N2CCN(Cc3ccccc3)CC2)c1,0.9,60.9,10.7,14.8,-2.0,-0.2,49.7,35.8
COCCN(C(=O)CSc1nnc(C)n1Cc1ccccc1)c1c(N)n(CC(C)C)c(=O)[nH]c1=O,-0.9,-5.3,5.5,19.9,0.8,-0.1,/,/
COc1ccc2oc(C(=O)NCc3cc(OC)c(OC)cc3OC)c(C)c2c1,29.1,74.7*,-1.4,-10.5,2.9,0.4,43.5,52.8
CCN(CC)S(=O)(=O)c1cccc(NC(=O)CN(C)Cc2cccc(OC)c2)c1,4.4,3.0,-6.2,12.6,1.2,0.4,/,/
NS(=O)(=O)c1ccc(NC(=O)C(=O)NCCC(=O)O)cc1,-0.2,5.6,0.8,12.5,-2.0,0.0,/,/
CS(=O)(=O)N1CCCC(c2nc(-c3ccc(S(=O)(=O)NCc4ccccc4)cc3)no2)C1 (stereo unspecified),10.8,50.0,49.9,25.3,-1.6,3.8,72.9*,68.4
CCCc1nc2oc3c(NCCN(C)C)ncnc3c2c2c1CCCC2,-4.8,9.1,-0.2,-12.6,1.7,0.7,/,/
COc1ccc(N2CCN(S(=O)(=O)c3ccc4c(c3)NC(=O)C(C)S4)CC2)cc1 (stereo unspecified),8.3,64.1,11.6,-25.5,1.0,0.2,37.7,29.1
CCN(CC)c1ccc(C(=C2C=CC(=[N+](CC)CC)C=C2)c2ccccc2)cc1,-9.4,101.1*,/,/,/,-0.7,99.2*,98.4*
C[C@@H](CO)NC(=O)c1[nH]cnc1C(=O)Nc1ccc(CNC(=O)OC(C)(C)C)cc1,-0.7,-22.6,/,/,/,0.4,/,/
Cc1ccc(CNS(=O)(=O)c2ccc3c(c2)NC(=O)C(C)S3)cc1 (stereo unspecified),6.4,52.6,10.8,-9.9,1.0,-0.1,45.6,45.5
Cc1nc(-c2ccc(S(=O)(=O)Nc3cccc(Cl)c3)cc2)co1,1.2,35.2,4.9,-11.1,0.1,-0.1,/,/
O=c1[nH][nH]c2c1C(c1cccc(C(F)(F)F)c1)OC(CCc1ccccc1)C2 (stereo unspecified),2.6,-26.8,/,/,/,0.3,/,/
COc1ccc(Cl)cc1C(=O)CSc1nnnn1C1CCCC1,0.4,-2.1,-1.2,-0.6,2.6,0.2,/,/
CCOC(=O)N1CCC(NC(=O)CSCc2nc(-c3ccc(OCC)cc3)oc2C)CC1,-1.4,59.5,4.9,-1.8,-2.5,0.0,43.1,33.3
COc1ccc(CC(=O)NC2CC(C)(C)NC(C)(C)C2)cc1OC,-0.8,-1.6,-1.3,-3.7,5.3,0.2,/,/
CC(C)OC(=O)C(=O)NNc1ccccc1,6.4,54.3,-19.8,-4.2,-2.0,3.4,28.5,-0.1
O=C(Nc1ccc(Cc2ccc(NC(=O)Nc3cccnc3)cc2)cc1)Nc1cccnc1,-1.3,-29.9,/,/,/,0.3,/,/
COc1ccc(OC)c(NC(=O)CSc2nnnn2-c2ccc3c(c2)OCO3)c1,-0.6,100.8*,9.1,-2.1,0.3,-0.4,99.9*,39.6
CN(C(=S)Nc1ccc(Oc2ccccc2)cc1)C1CCCCC1,46.3,-19.1,7.1,-7.2,0.6,0.6,/,/
Cc1ccc(-c2nc(CS(=O)(=O)CC(=O)NCCCN(Cc3ccccc3)C(C)C)c(C)o2)cc1,0.8,18.9,9.9,-17.7,0.1,4.2,/,/
COC(=O)c1c(C)oc2ccc(N(C(=O)c3ccncc3)S(=O)(=O)c3ccc4ccccc4c3)cc12,39.2,89.0*,-4.8,-28.6,-4.7,0.4,97.1*,87.2*
CCc1ccccc1NC(=O)N1CCCc2ccccc21,-0.4,32.1,-9.6,6.2,/,0.1,/,/
O=C(NCc1c(F)cccc1F)c1cc(COc2c(F)cccc2F)on1,-0.2,88.6*,-10.4,-5.1,3.0,0.6,-27.5,-48.9
COc1ccc2nc(C)cc(Nc3ccc(N4CCOCC4)cc3)c2c1,1.8,-15.3,-36.2,-2.8,-0.8,2.1,/,/
SMILES,MPTP inh,NR2E3 ag-1,Jurkat NFkB inh,697 NFkB inh,NR2E3 ag-2,aDG glyco act,NR2E3 ag confirm,GAL4-VP16 luc
Cc1nn(-c2ccccc2)c(C)c1/C=N/NC(=O)c1cnccn1,2.1,-0.2,-3.7,-6.1,1.9,-0.1,/,/
CCc1cccc(NS(=O)(=O)c2ccc3c(c2)NC(=O)C(C)S3)c1 (stereo unspecified),2.2,48.4,-3.4,-23.9,2.4,0.8,65.7,56.6
CCC(C)c1ccccc1NC(=O)CN(CC)CC(=O)Nc1ccc2c(c1)OCCO2 (stereo unspecified),-0.4,-3.8,-2.3,-5.2,/,-0.1,/,/
CC[C@@H]1CCC[C@@H](O)[C@@H](C)C(=O)O[C@H](C)[C@@H](C)C/C=C(C)/C(OC)=C\C(=O)N(C)C([C@@H](C)CC)C(=O)N(C)[C@@H](C(C)C)C(=O)N(C)[C@@H](COC)C(=O)N2CCC[C@H]2C(=O)N(C)[C@@H](C(C)C)C(=O)N2CCC[C@H]2C(=O)O1 (stereo partly specified),1.9,97.3*,/,/,/,-0.1,98.1*,90.9*
COc1ccc(NS(=O)(=O)c2ccc3c(c2)NC(=O)CCS3)cc1Cl,0.1,59.7,5.1,-20.7,-3.2,0.0,34.2,34.5
CCOC(=O)c1c(C)oc2c(CC(=O)c3ccccc3)c(Cl)c(O)c(O)c12,3.0,5.6,/,/,5.2,0.2,/,/
Cc1ccc(-n2c(C)cc(C(=O)COc3cccnc3[N+](=O)[O-])c2C)cc1,7.7,68.0,36.7,-10.8,-1.5,0.7,29.4,49.5
O=C(Cc1ccc(S(=O)(=O)N2CCOCC2)s1)N1CCN(c2cccc(C(F)(F)F)c2)CC1,-0.2,71.8*,-1.7,-7.3,-0.8,5.4,80.6*,60.6
O=C(CCNC(=O)C1CCN(S(=O)(=O)c2ccccc2)CC1)NCc1ccncc1,-0.3,-22.4,13.0,11.7,0.9,0.1,/,/

# Screening results as filed in PubChem BioAssay.
